High-throughput results deposited in PubChem by Broad Institute.
KDM4C inh: inhibitors of human demethylase GASC-1 KDM4C; GST-KDM4C 2-372, H3K9me3 peptide, LANCE TR-FRET; hit rate 0.15% among 96,000; Q9H3R0; inhibition, % at 12.5 µM;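 active means mean replicate inhibition above about 25%, with at least 55% of replicates also reaching it, limit read from the data, passing the limit was not always enough; inconclusive means only one of those two conditions met; inactive means neither condition met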
Target sequence (Q9H3R0 2-372 limits assumed): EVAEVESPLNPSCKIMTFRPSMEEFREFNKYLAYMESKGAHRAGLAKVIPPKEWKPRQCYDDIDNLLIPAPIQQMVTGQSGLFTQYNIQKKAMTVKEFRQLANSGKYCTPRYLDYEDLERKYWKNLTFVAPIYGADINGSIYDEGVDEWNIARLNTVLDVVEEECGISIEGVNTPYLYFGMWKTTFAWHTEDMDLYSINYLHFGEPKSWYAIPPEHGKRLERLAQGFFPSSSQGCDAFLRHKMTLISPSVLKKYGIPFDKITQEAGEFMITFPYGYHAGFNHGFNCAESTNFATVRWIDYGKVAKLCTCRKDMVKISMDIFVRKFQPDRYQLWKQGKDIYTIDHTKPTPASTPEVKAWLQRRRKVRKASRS
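reagent = H3K9me3 peptide substrate, Fe(II), 2-oxoglutarate | system = GST-tagged GASC-1 (JMJD2C) catalytic fragment, aa 2-372 | amount = enzyme final amount 10 nM | read-out = Fall in 671/618 emission ratio as inhibition | medium = HEPES buffer, pH 7.5, plus ascorbate | schedule = 30 min reaction, 60 min detection, RT | measured by = LANCE TR-FRET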
IDH1 R132H inh: IDH1 R132H (human) inhibition; IDH1 R132H reductase, diaphorase/resazurin fluorescence, 60 min; inhibition, % at 10 µM; hit rate 0.18% among 70,000; AID 624101; in the data active means inhibition above about 34%; inconclusive means no clear call, values can overlap the other calls; inactive means below about 11%;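 further: 0% = DMSO and 100% = no enzyme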
Target sequence (O75874 whole entry R132H): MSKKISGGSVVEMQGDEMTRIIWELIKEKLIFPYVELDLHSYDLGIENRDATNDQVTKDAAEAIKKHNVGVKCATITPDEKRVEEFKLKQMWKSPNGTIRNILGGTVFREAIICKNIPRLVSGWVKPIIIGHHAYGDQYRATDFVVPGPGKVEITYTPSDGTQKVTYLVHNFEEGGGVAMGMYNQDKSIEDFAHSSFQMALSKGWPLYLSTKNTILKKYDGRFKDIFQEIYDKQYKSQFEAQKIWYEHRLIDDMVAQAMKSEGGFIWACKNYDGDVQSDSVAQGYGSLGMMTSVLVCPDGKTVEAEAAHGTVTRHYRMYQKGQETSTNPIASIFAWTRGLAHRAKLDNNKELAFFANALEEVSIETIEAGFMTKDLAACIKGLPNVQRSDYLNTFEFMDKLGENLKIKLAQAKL
T cruzi growth-1: blocks T. cruzi growth in NIH3T3 culture; AID 624255; hit rate 5.9% among 77,000; inhibition, % at 8.34 µM; T. cruzi beta-gal in NIH3T3, GalScreen luminescence, 90 h;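 active means mean inhibition above about 93%, with at least 55% of replicates each passing it, limit read from the data, passing the limit was not always enough; inconclusive means only one of those two conditions holds; inactive means neither condition holds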
Pf Dd2 growth: inhibitors of Plasmodium falciparum Dd2 growth; P. falciparum Dd2 growth, SYBR Green, 72 h; hits give low values; activity change, % at 10 µM; hit rate 2.3% among 94,000; in the data active means activity change below about -80%; inconclusive means no clear call, values can overlap the other calls
T cruzi growth-2: blocks T. cruzi growth in NIH3T3 host cells; shares compounds with T cruzi growth-1; inhibition, % at 8.35 µM; T. cruzi beta-gal in NIH3T3, GalScreen luminescence, 90 h; hit rate 72% among 5,600;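 active means mean replicate inhibition above about 95% and at least 55% of replicates individually reaching it, limit read from the data; inconclusive means only one of the two criteria is met; inactive means neither criterion is met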
T cruzi growth-3: inhibitors of T. cruzi proliferation | shares compounds with T cruzi growth-1 | T. cruzi beta-gal in NIH3T3, GalScreen luminescence, 90 h | inhibition, % at 2.09 µM | hit rate 21% among 5,600 | AID 651740;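 active means mean inhibition above about 95%, with at least 55% of replicates also reaching it, limit read from the data; inconclusive means meets just one of the two conditions; inactive means meets neither condition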;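 further: plate controls were neutral control median for no effect and positive control median for full effect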
NIH3T3 tox: cytotoxicity in mouse NIH/3T3 fibroblasts; hit rate 14% among 5,600; shares compounds with T cruzi growth-1; cytotoxicity (signal decrease), % at 8.35 µM; NIH/3T3 viability, CellTiter-Glo ATP luminescence, 90 h;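 active means mean signal decrease across replicates above about 35% based on untreated-well scatter, with enough replicates individually passing, limit read from the data; inconclusive means no rule stated though some were filed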;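 further: 0% = median of neutral control wells and 100% = median of positive control wells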
NIH3T3 tox 2: kills mouse NIH/3T3 fibroblasts | shares compounds with T cruzi growth-1 | NIH/3T3 viability, CellTiter-Glo ATP luminescence, 90 h | inhibition, % at 24.9 µM | hit rate 56% among 5,600 | AID 651744;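 active means mean loss of cell viability signal at or above a set limit, and enough replicates individually reaching it; inconclusive means meets only the mean limit or only the replicate share; inactive means meets neither condition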;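 further: 0% = median of neutral control wells and 100% = median of positive control wells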
Starred values were filed as active, the others as inactive; u = inconclusive; x = no result given; ! = not confirmed by another sample. Shown are actives, neighbours in structure and some others; about 5.8% of the full set was active somewhere.

SMILES	KDM4C inh	IDH1 R132H inh	T cruzi growth-1	Pf Dd2 growth	T cruzi growth-2	T cruzi growth-3	NIH3T3 tox	NIH3T3 tox 2
COc1c(C(C)C)cc2c(c1O)[C@]13CC[C@H](OC1=O)C(C)(C)C3CC2 (stereo partly specified)	x	6.8	x	x	x	x	x	x
CN(C)CC#Cc1ccc([C@H]2[C@H](CO)N3CCCCN(C(=O)Nc4cc(F)ccc4F)C[C@@H]23)cc1	4.8	x	104.9*	-54.9	99.0*	43.2	23.7	57.6*
C[C@H](CO)N1C[C@H](C)[C@H](CN(C)Cc2ccccc2)OCCCC[C@H](C)Oc2ccc(NS(=O)(=O)c3ccc(F)cc3)cc2C1=O	59.3*	x	u	-37.1	112.9*	78.1	11.3	91.7*
C[C@H]1CN([C@@H](C)CO)S(=O)(=O)c2ccc(/C=C/c3ccccc3)cc2O[C@@H]1CN(C)Cc1cncnc1	1.1	0.1	122.2*	-67.5	100.5*	104.1*	68.7*	97.4*
CCn1c(SCC(=O)Nc2ccc([N+](=O)[O-])cc2C)nnc1-c1ccc(Br)cc1	x	0.4	x	x	x	x	x	x
COc1ccc(-c2ccc([C@H]3[C@@H](C#N)N(C(=O)C4CC4)[C@H]3CO)cc2)cc1	-1.8	x	105.0*	-44.0	83.2	35.5	-8.9	20.1
COc1ccccc1-c1ccc2c(c1)[C@H]1[C@H](CCN1C(=O)C1CCCC1)[C@H](CO)N2	x	x	x	-75.2	x	x	x	x
C[C@H]1CN([C@@H](C)CO)C(=O)Cc2cc(NC(=O)Nc3ccccc3)ccc2O[C@H]1CN(C)Cc1ccc(Oc2ccccc2)cc1	-2.2	-0.6	64.4	-5.8	x	x	x	x
CCCC#Cc1ccc([C@@H]2[C@H](CO)N3CCCCN(C(=O)NC4CCCC4)C[C@@H]23)cc1	-2.7	x	u	-43.4	108.8*	88.9	14.5	102.5*
COCC(=O)N1CC[C@@H]2[C@H]1c1cc(-c3ccccc3)ccc1N(C)[C@@H]2CO	2.3	x	107.8*	14.8	96.1*	84.8	-9.2	-3.5
C[C@@H]1CN([C@H](C)CO)C(=O)c2cc(NS(=O)(=O)c3cccs3)ccc2O[C@@H](C)CCCCO[C@H]1CN(C)S(=O)(=O)c1ccc(Cl)cc1	-0.5	-0.6	x	-70.3	x	x	x	x
COc1cccc(S(=O)(=O)N2CCCCN3[C@H](CO)[C@@H](c4ccc(C#CC5CC5)cc4)[C@H]3C2)c1	-1.7	x	104.1*	-26.9	98.0*	86.3	45.2*	104.7*
CCCN(C)C[C@@H]1OCCCC[C@@H](C)Oc2ccc(NS(=O)(=O)c3ccc(OC)cc3)cc2C(=O)N([C@@H](C)CO)C[C@@H]1C	-0.2	-1.6	x	x	x	x	x	x
C[C@H]1CN([C@@H](C)CO)C(=O)c2cc(NC(=O)Nc3cccc4ccccc34)ccc2O[C@H]1CN(C)Cc1ccccc1	-1.5	-1.5	45.6	2.6	x	x	x	x
C[C@H]1CN([C@@H](C)CO)C(=O)c2cc(NC(=O)C3CCCCC3)ccc2O[C@@H]1CN(C)Cc1ccc(-c2ccccc2)cc1	0.3	x	104.3*	-42.4	109.0*	70.4	32.8	21.1
O=C(C[C@H]1C=C[C@H](NC(=O)c2ccc3c(c2)OCO3)[C@H](CO)O1)NCc1ccc(Oc2ccccc2)cc1	-1.2	x	x	25.1	x	x	x	x
C[C@@H]1CN([C@H](C)CO)C(=O)c2cc(C#CC3CC3)cnc2O[C@@H]1CN(C)S(=O)(=O)c1cccc(F)c1	-0.8	-2.5	37.2	-20.4	x	x	x	x
CC(C)NC(=O)N(C)C[C@@H]1Oc2ccc(NC(=O)C3CCCCC3)cc2C(=O)N([C@H](C)CO)C[C@@H]1C	1.7	x	-1.9	4.6	x	x	x	x
C[C@H]1CN([C@@H](C)CO)C(=O)c2cccc(NC(=O)CCCCCC(=O)Nc3ccccc3N)c2O[C@@H]1CN(C)Cc1ccncc1	-0.7	-0.6	x	-16.1	x	x	x	x
COc1ccc(C#Cc2ccc([C@@H]3[C@@H](CO)N4C(=O)CN(C(=O)Nc5ccccc5F)C[C@H]34)cc2)cc1	2.0	x	x	-47.1	x	x	x	x
Cc1cccc(-c2ccc([C@H]3[C@H](CO)N4CCCCN(Cc5cncnc5)C[C@@H]34)cc2)c1	-0.4	x	103.0*	6.9	99.7*	74.5	9.3	11.4
C[C@H]1CN([C@@H](C)CO)S(=O)(=O)c2ccc(-c3ccncc3)cc2O[C@H]1CN(C)C(=O)Nc1ccc(F)cc1	0.2	0.7	92.0	-25.4	x	x	x	x
C[C@@H]1CN([C@@H](C)CO)C(=O)Cc2cc(NS(=O)(=O)c3ccc(F)cc3)ccc2O[C@H]1CN(C)Cc1ccccc1	1.7	0.8	114.0*	-29.9	111.5*	51.8	32.2	u
COc1ccc2c3c([nH]c2c1)[C@@H](CO)N(C(=O)Nc1ccc(F)cc1)CC31CCN(S(=O)(=O)c2ccc(C)cc2)CC1	0.6	x	x	-71.2	x	x	x	x
COCC(=O)N(C)C[C@H]1[C@H](c2ccc(-c3cccnc3)cc2)[C@H](CO)N1C(C)=O	-1.2	x	101.4*	23.9	6.8	-0.1	-25.6	-12.5
SMILES	KDM4C inh	IDH1 R132H inh	T cruzi growth-1	Pf Dd2 growth	T cruzi growth-2	T cruzi growth-3	NIH3T3 tox	NIH3T3 tox 2
C[C@@H]1CCCCO[C@H](CN(C)C(=O)Nc2ccc(C(F)(F)F)cc2)[C@H](C)CN([C@H](C)CO)C(=O)c2cc(NC(=O)c3ccncc3)ccc2O1	-0.6	x	103.4*	-43.5	113.5*	50.3	-6.9	42.0*
C[C@@H]1CN([C@@H](C)CO)C(=O)c2cc(/C=C/c3ccccc3)cnc2O[C@H]1CN(C)Cc1ccncc1	-0.5	0.6	120.0*	-27.3	113.6*	92.1	22.4	18.8
CO[C@H]1CN(C)C(=O)c2cc(NS(=O)(=O)c3ccc(F)cc3)ccc2OC[C@H](C)NC[C@@H]1C	0.2	-0.1	-24.2	22.4	x	x	x	x
O=C(N[C@H]1CC[C@H](CC(=O)N2CCCCC2)O[C@H]1CO)c1ccccn1	-1.2	0.3	-62.8	10.8	x	x	x	x
C[C@@H]1CN([C@@H](C)CO)C(=O)c2cc(NC(=O)Nc3ccc4c(c3)OCO4)ccc2O[C@@H](C)CCCCO[C@H]1CN(C)Cc1ccc2c(c1)OCO2	0.8	x	94.8	-71.7	x	x	x	x
C[C@H]1CN([C@@H](C)CO)C(=O)c2cc(/C=C/c3ccccc3)cnc2O[C@H]1CN(C)Cc1ccc2c(c1)OCO2	-0.6	0.1	72.4	-32.6	x	x	x	x
C[C@@H]1CCCCO[C@@H](CN(C)Cc2ccc(Cl)c(Cl)c2)[C@@H](C)CN([C@@H](C)CO)C(=O)c2cc(NC(=O)Nc3ccccc3)ccc2O1	0.0	x	72.9	-38.6	x	x	x	x
CN(C)c1ccc2c(c1)[C@@H]1C[C@@H](CC(=O)NCc3cc(F)ccc3F)O[C@H](CO)[C@@H]1O2	5.0	-2.9	36.3	-35.7	x	x	x	x
